# From ChEMBL document CHEMBL2040792, “New chromene scaffolds for adenosine A(2A) receptors: synthesis, pharmacology and structure-activity relationships” (Eur J Med Chem, 2012)
# Tests used:
# [1] = biological target: T1, Adenosine receptor A1 (Homo sapiens) (UniProt P30542); assay: Displacement of [3H]DPCPX from human adenosine A1 receptor expressed in CHO cells at 10 uM after 60 mins by beta scintillation counting; type: cell-based
# T1 sequence (whole entry): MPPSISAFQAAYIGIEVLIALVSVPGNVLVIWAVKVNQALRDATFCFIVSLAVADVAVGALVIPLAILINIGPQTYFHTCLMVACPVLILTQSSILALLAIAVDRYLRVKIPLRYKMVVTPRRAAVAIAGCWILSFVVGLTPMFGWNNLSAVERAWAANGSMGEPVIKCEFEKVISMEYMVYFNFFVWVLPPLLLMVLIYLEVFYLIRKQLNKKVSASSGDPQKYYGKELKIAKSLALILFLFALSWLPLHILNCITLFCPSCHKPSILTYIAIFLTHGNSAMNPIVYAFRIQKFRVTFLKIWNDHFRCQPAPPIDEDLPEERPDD
# Summary of the method: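 CHO-A1 membranes (15 µg protein) in Hepes/NaCl/MgCl2 buffer with adenosine deaminase, pH 7.4. Test compound at 10 µM with 2 nM [3H]DPCPX, 60 min at 25 °C, in duplicate. Nonspecific binding with 10 µM (R)-PIA. Percent inhibition read after filtration.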
# Adenosine receptor A2a [2] = biological target: T2, Adenosine receptor A2a (Homo sapiens, UniProt P29274); assay: Displacement of [3H]ZM241385 from human adenosine A2A receptor expressed in human HeLa cells at 10 uM after 30 mins by beta scintillation counting; type: cell-based
# Summary of the method: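 Single-point screen at 10 µM on HeLa-A2A membranes (10 µg protein), Tris/EDTA/MgCl2 buffer with adenosine deaminase, pH 7.4. 3 nM [3H]ZM241385, 30 min at 25 °C, in duplicate. Nonspecific binding with 50 µM NECA. Percent inhibition.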
# [3] = biological target: T3, Adenosine receptor A2b (Homo sapiens) (UniProt P29275); assay: Displacement of [3H]DPCPX from human adenosine A2B receptor expressed in HEK293 cells at 10 uM after 30 mins by beta scintillation counting; type: cell-based
# T3 sequence (whole entry): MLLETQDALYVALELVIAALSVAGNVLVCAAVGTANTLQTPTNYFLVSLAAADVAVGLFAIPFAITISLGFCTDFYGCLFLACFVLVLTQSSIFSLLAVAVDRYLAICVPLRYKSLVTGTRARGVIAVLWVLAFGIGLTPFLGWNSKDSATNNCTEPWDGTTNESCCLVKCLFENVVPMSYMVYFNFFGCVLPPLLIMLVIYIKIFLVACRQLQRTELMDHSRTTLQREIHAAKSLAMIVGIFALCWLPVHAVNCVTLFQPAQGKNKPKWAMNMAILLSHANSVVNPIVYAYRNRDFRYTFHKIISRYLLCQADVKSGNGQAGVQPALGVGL
# Summary of the method: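 Percent inhibition at 10 µM in HEK-293-A2B membranes (18 µg protein), pH 6.5 Tris buffer with benzamidine, bacitracin and adenosine deaminase. 35 nM [3H]DPCPX, 30 min at 25 °C, in duplicate. Nonspecific binding with 400 µM NECA.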
# [4] = biological target: T4, Adenosine receptor A3 (Homo sapiens) (UniProt P0DMS8); assay: Displacement of [3H]NECA from human adenosine A3 receptor expressed in human HeLa cells at 10 uM after 180 mins by beta scintillation counting; type: cell-based
# T4 sequence (whole entry): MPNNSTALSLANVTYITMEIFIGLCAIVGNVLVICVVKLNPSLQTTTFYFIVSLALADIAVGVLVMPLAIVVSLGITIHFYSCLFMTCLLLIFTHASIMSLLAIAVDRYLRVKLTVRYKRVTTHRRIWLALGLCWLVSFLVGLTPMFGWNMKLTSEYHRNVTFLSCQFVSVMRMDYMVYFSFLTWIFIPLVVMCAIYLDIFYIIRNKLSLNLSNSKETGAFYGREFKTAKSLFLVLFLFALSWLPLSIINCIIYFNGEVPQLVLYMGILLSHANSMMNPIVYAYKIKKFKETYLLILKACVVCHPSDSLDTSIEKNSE
# Summary of the method: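 HeLa-A3 membranes (90 µg protein) in 50 mM Tris-HCl, 1 mM EDTA, 5 mM MgCl2, 2 UI/mL adenosine deaminase, pH 7.4. Test compound at 10 µM with 30 nM [3H]NECA, 180 min at 25 °C, in triplicate. Nonspecific binding with 100 µM (R)-PIA. Percent inhibition read after GF/B filtration.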
# Adenosine receptor A2a [5] = biological target: T2, Adenosine receptor A2a; assay: Displacement of [3H]ZM241385 from human adenosine A2A receptor expressed in human HeLa cells after 30 mins by beta scintillation counting; type: cell-based
# Summary of the method: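 HeLa-A2A membranes (10 µg protein) in 50 mM Tris-HCl, 1 mM EDTA, 10 mM MgCl2, 2 UI/mL adenosine deaminase, pH 7.4, with 3 nM [3H]ZM241385. Nonspecific binding with 50 µM NECA. Incubated 30 min at 25 °C, in duplicate. Six concentrations (10 nM-100 µM); IC50 by nonlinear regression, converted to Ki by Cheng-Prusoff.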
# Adenosine receptor A2b = biological target: T5, Adenosine receptor A2b (Homo sapiens, UniProt P29275); assay: Displacement of [3H]DPCPX from human adenosine A2B receptor expressed in HEK293 cells after 30 mins by beta scintillation counting; type: cell-based
# T5 sequence (P29275 whole entry): T3 sequence (whole entry)
# Summary of the method: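 HEK-293-A2B membranes (18 µg protein) in 50 mM Tris-HCl, 1 mM EDTA, 10 mM MgCl2, 0.1 mM benzamidine, 10 µg/mL bacitracin, 2 UI/mL adenosine deaminase, pH 6.5, with 35 nM [3H]DPCPX. Nonspecific binding with 400 µM NECA. Incubated 30 min at 25 °C, in duplicate. Six concentrations (10 nM-100 µM); IC50 by nonlinear regression, Ki by Cheng-Prusoff.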
# Adenosine receptor A2a [6] = biological target: T2, Adenosine receptor A2a; assay: Antagonist activity at human adenosine A2A receptor expressed in CHO cells assessed as inhibition of NECA-induced cAMP accumulation incubated for 15 mins prior to NECA-induction measured after 15 mins by enzyme immunoassay relative to control; type: functional, cell-based
# Summary of the method: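 Stably transfected CHO cells grown with dialyzed FBS, washed in DMEM F-12 with 25 mM HEPES pH 7.4 and 30 μM rolipram. Antagonist preincubated 15 min, then NECA (0.1 nM-1 mM) added for a further 15 min. cAMP measured by enzyme immunoassay. NECA curves fitted to a sigmoidal equation; pKB derived from the EC50 shift at one antagonist concentration.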
# T2 sequence (P29274 whole entry): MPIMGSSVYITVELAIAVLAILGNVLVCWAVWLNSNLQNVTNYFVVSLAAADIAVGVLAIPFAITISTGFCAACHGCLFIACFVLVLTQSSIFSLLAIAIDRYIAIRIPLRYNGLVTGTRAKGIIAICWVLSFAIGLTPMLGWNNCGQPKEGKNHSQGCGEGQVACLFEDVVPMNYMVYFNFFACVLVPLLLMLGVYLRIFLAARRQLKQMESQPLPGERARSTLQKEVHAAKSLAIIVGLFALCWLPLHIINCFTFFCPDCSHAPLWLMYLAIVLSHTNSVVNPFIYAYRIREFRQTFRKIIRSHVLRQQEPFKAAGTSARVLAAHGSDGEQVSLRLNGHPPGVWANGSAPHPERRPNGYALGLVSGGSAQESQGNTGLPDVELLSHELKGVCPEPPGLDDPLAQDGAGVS
Structure (SMILES),inhibition [1],inhibition (Adenosine receptor A2a [2]),inhibition [3],inhibition [4],Ki (Adenosine receptor A2a [5]),Ki (Adenosine receptor A2b),pKb (Adenosine receptor A2a [6])
COc1cccc2c1OC(C)(O)C(C(C)=O)=C2 (configuration not stated),6%,10%,24%,30%,–,–,–
COCCNC(=O)c1cc2cc(Cl)ccc2oc1=N,17%,10%,9%,13%,–,–,–
O=C(NCCCO)c1cc2ccccc2oc1=O,24%,10%,19%,6%,–,–,–
COc1cc(Br)cc2cc(C(=O)NCCCO)c(=N)oc12,31%,16%,30%,23%,–,–,–
N=c1oc2ccc(Br)cc2cc1C(=O)NC1CCCCC1,5%,1%,10%,8%,–,–,–
N=c1oc2ccc(Br)cc2cc1C(=O)NCC(O)CO (configuration not stated),11%,8%,4%,10%,–,–,–
CCC(CO)NC(=O)c1cc2cc(Br)ccc2oc1=N (configuration not stated),20%,3%,4%,24%,–,–,–
CCC(CO)NC(=O)c1cc2cc(Cl)ccc2oc1=N (configuration not stated),7%,15%,9%,0%,–,–,–
COc1ccc(-n2cnc(C#N)c2NC(=O)c2cc3cccc(OC)c3oc2=N)cc1,37%,58%,5%,42%,–,–,–
COc1cccc2cc(C(=O)Nc3c(C#N)ncn3-c3ccc(C#N)cc3)c(=N)oc12,18%,41%,10%,1%,–,–,–
N=c1oc2ccc(Br)cc2cc1C(=O)NCCCO,32%,14%,25%,17%,–,–,–
COc1cccc2cc(C(=O)NCCCNC(=O)c3cc4cccc(OC)c4oc3=N)c(=N)oc12,31%,> 70%,> 70%,11%,398 nM,10000 nM,–
O=C(NCC(O)CO)c1cc2cc(Cl)ccc2oc1=O (configuration not stated),21%,2%,23%,1%,–,–,–
COc1cccc2cc(C(=O)Nc3c(C#N)ncn3-c3ccc(F)cc3)c(=N)oc12,46%,> 70%,30%,20%,631 nM,–,6.02
O=C(NCCCN1CCN(CCCNC(=O)c2cc3ccccc3oc2=O)CC1)c1cc2ccccc2oc1=O,9%,1%,22%,15%,–,–,–
N=c1oc2ccc(Br)cc2cc1C(=O)NC1CCCC1,17%,5%,28%,0%,–,–,–
COc1cccc2cc(C(=O)Nc3c(C#N)ncn3-c3ccccc3)c(=N)oc12,33%,> 70%,9%,40%,1000 nM,–,–
O=C(NC1CCCC1)c1cc2ccccc2oc1=O,16%,1%,18%,20%,–,–,–
N=c1oc2ccc(Br)cc2cc1C(=O)NCCO,26%,6%,15%,0%,–,–,–

# Results, then the molecule that gave them:
inhibition [1],inhibition (Adenosine receptor A2a [2]),inhibition [3],inhibition [4],Ki (Adenosine receptor A2a [5]),Ki (Adenosine receptor A2b),pKb (Adenosine receptor A2a [6]),Structure (SMILES)
4%,11%,29%,22%,–,–,–,O=C(NCC(O)CO)c1cc2cccc(O)c2oc1=O (configuration not stated)
12%,6%,24%,3%,–,–,–,COc1cccc2cc(C(=O)N[C@@H](CO)C(=O)O)c(=O)oc12
45%,65%,18%,0%,–,–,–,COCCNC(=O)c1cc2cccc(OC)c2oc1=O
55%,> 70%,> 70%,8%,501 nM,1000 nM,–,COc1cccc2cc(C(=O)NCC(O)c3ccccc3)c(=N)oc12 (configuration not stated)
47%,> 70%,65%,23%,1000 nM,–,–,COc1cccc2cc(C(=O)NCCO)c(=N)oc12
14%,7%,25%,1%,–,–,–,COc1cccc2cc(C(=O)NCC(O)CO)c(=O)oc12 (configuration not stated)
1%,2%,9%,0%,–,–,–,O=C(O)CNC(=O)c1cc2ccccc2oc1=O
18%,1%,24%,8%,–,–,–,O=C(NCCCO)c1cc2cccc(O)c2oc1=O
12%,1%,7%,1%,–,–,–,COc1cccc2cc(C(=O)NCCO)c(=O)oc12
47%,> 70%,42%,1%,631 nM,–,–,COc1cccc2cc(C(=O)NCCCO)c(=N)oc12
10%,1%,15%,1%,–,–,–,COc1cccc2cc(C(C)=O)c(=O)oc12
40%,> 70%,51%,15%,1580 nM,–,–,CCOC(CNC(=O)c1cc2cccc(OC)c2oc1=N)OCC
27%,13%,35%,15%,–,–,–,COc1cccc2cc(C(=O)NCC(=O)O)c(=O)oc12
44%,> 70%,> 70%,13%,1000 nM,1260 nM,–,COc1cccc2cc(C(=O)NCCCCCO)c(=N)oc12
24%,66%,39%,6%,–,–,–,CCC(CO)NC(=O)c1cc2cccc(OC)c2oc1=N (configuration not stated)
19%,24%,28%,18%,–,–,–,COc1cccc2cc(C(=O)NC(CO)(CO)CO)c(=N)oc12
